From ChEMBL document CHEMBL1136157, “Synthesis of 3a,4-dihydro-3H-[1]benzopyrano[4,3-c]isoxazoles, displaying combined 5-HT uptake inhibiting and alpha(2)-adrenoceptor antagonistic activities: a novel series of potential antidepressants” (Bioorg Med Chem Lett, 2003) come the findings set out here.

In assay [1] the target is Sodium-dependent serotonin transporter (Rattus norvegicus) (UniProt P31652). The assay can be described thus: In vivo effective dose required to inhibit p-chloroamphetamine induced excitation in rats upon subcutaneous administration. It counts as functional, organism-based. A digest of the protocol: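 Overnight-starved male Wistar rats (200–250 g) given test compound or solvent sc 1 h before p-chloroamphetamine (5 mg/10 mL/kg, sc). Excitation scored over a 15-min interval starting 45 min after pCA. A score <2 was the all-or-nothing criterion for inhibition (1.0% false positives, n>200). ED50 in mg/kg.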

Assay [2] addresses Adrenergic receptor alpha-2 (Rattus norvegicus) (UniProt P22086+P19328+P22909). The assay can be described thus: In vivo effective dose required to inhibit xylazine-induced loss of righting in rats upon subcutaneous administration. It counts as functional, organism-based.
In assay [3] the target is T1, Alpha-2C adrenergic receptor (Homo sapiens, UniProt P18825).
T1 sequence (P18825 whole entry): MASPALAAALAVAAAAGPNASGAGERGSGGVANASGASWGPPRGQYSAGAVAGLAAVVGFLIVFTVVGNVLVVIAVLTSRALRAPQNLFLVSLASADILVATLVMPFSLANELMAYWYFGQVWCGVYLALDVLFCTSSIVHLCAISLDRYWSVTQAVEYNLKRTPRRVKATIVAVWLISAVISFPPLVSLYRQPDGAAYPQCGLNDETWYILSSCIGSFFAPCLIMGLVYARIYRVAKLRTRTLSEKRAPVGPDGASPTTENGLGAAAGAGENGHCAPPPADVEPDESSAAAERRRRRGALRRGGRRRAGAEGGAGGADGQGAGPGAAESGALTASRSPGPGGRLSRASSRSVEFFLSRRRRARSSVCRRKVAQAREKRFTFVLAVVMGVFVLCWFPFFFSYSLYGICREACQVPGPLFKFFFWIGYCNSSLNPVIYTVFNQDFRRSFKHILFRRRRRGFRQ
Description: In vitro binding affinity towards human adrenergic alpha-2C adrenergic receptor using [3H]rauwolscine.

Assay [4] concerns the target T2, Alpha-2B adrenergic receptor (Homo sapiens, UniProt P18089).
T2 sequence (P18089 whole entry): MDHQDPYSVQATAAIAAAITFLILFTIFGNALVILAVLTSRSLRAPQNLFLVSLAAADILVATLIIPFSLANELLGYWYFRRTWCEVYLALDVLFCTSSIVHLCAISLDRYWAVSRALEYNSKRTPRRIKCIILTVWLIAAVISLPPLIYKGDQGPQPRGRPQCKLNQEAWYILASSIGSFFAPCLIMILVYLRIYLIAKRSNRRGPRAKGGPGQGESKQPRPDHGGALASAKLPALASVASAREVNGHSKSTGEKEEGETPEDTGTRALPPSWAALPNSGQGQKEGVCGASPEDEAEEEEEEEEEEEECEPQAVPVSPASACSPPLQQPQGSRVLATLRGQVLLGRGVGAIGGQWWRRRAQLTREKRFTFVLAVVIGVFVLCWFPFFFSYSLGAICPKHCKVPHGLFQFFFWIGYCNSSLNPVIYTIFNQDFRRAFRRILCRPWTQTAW
The assay can be described thus: In vitro binding affinity towards human alpha-2B adrenergic receptor using [3H]rauwolscine.

Chain of Sodium-dependent serotonin transporter (Rattus norvegicus) (P31652 whole entry): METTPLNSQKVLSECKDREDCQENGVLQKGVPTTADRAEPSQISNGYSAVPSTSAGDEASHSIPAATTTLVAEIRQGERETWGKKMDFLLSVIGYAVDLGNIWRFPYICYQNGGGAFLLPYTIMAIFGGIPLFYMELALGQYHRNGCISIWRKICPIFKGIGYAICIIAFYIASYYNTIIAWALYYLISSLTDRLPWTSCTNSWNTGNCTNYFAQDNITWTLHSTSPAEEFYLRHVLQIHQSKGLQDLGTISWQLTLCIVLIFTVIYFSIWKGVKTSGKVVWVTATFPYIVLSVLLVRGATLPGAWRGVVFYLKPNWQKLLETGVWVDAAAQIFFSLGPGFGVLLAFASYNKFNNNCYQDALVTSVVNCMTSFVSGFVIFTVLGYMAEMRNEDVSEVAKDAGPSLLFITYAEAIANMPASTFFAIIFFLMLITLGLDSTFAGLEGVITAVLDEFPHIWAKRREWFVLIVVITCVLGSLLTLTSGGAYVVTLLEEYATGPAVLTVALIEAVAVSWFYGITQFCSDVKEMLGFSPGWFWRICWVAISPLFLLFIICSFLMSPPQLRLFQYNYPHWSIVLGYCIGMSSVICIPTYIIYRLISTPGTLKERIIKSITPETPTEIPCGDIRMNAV

For `COc1cc2c(cc1OC)C1=NO[C@@H](CN3CCN(Cc4ccc5ccccc5c4)CC3)[C@@H]1CO2` (stereo in doubt; (-)15h) [listing 1 of 2 here], the figures for the ED50 in assay [1] and in assay [2] were 1.5 mg/kg and 10 mg/kg, respectively.

On to `COc1cc2c(cc1OC)C1=NO[C@@H](CN3CCN(C/C=C/c4ccccc4)CC3)[C@@H]1CO2` (stereo in doubt; (+)5) [listing 1 of 2 here], for which the values for the ED50 in assay [1] and in assay [2] were 0.51 mg/kg and 2.5 mg/kg, respectively.

`COc1cc2c(cc1OC)C1=NOC(CN3CCN(Cc4ccc5ccccc5c4)CC3)C1CO2` (centres undefined): the ED50 – broadly, the dose that gives a 50% effect, or the effect in half of the subjects – was determined as 0.79 mg/kg in assay [1] and 5 mg/kg in assay [2]. The results for the Ki in assay [3] and in assay [4] were 3.1 nM and 49 nM, respectively.

As to `COc1cc2c(cc1OC)C1=NO[C@@H](CN3CCN(C/C=C(\C)c4ccccc4)CC3)[C@@H]1CO2` (stereo in doubt; (-)15g) [listing 1 of 2 here], the Ki (usually a measure of affinity in units of concentration, obtained from inhibition or displacement) came out at 10 nM in assay [3] and 405 nM in assay [4].

In assay [2], `COc1cc2c(cc1OC)C1=NOC(CN3CCN(C/C(C)=C/c4ccccc4)CC3)C1CO2` (centres undefined) returned an ED50 of 1 mg/kg. Further, the Ki is 0.2 nM in assay [3] and 7.5 nM in assay [4].

As for `COc1cc2c(cc1OC)C1=NO[C@@H](CN3CCN(Cc4ccc5ccccc5c4)CC3)[C@@H]1CO2` (stereo in doubt; (+)15h) [listing 1 of 2 here], the ED50 in assay [1] was 0.08 mg/kg; in assay [2], 6.1 mg/kg.

For `COc1cc2c(cc1OC)C1=NO[C@@H](CN3CCN(C/C=C(\C)c4ccccc4)CC3)[C@@H]1CO2` (stereo in doubt; (+)15g) [listing 1 of 2 here], the ED50 in assay [1] worked out at 0.5 mg/kg; in assay [2], 0.32 mg/kg.

In assay [4], `COc1cc2c(cc1OC)C1=NO[C@@H](CN3CCN(C/C=C/c4ccccc4)CC3)[C@@H]1CO2` (stereo in doubt; (-)5) [listing 1 of 2 here] displayed a Ki of 42 nM.

As to `COc1cc2c(cc1OC)C1=NO[C@@H](CN3CCN(C/C(C)=C/c4ccccc4)CC3)[C@@H]1CO2` (stereo in doubt; (-)15f) [listing 1 of 2 here], the Ki in assay [3] was 1.4 nM; in assay [4], 15 nM.

With `COc1cc2c(cc1OC)C1=NO[C@@H](CN3CCN(C/C=C(\C)c4ccccc4)CC3)[C@@H]1CO2` (stereo in doubt; (-)15g) [listing 2 of 2 here], the ED50 in assay [1] and in assay [2] was more than 10 mg/kg throughout.

The molecule `COc1cc2c(cc1OC)C1=NO[C@@H](CN3CCN(C/C(C)=C/c4ccccc4)CC3)[C@@H]1CO2` (stereo in doubt; (+)15f) [listing 1 of 2 here] showed a median effective dose (ED50) in assay [2] of 3.1 mg/kg.

Turning to `COc1cc2c(cc1OC)C1=NO[C@@H](CN3CCN(C/C=C/c4ccccc4)CC3)[C@@H]1CO2` (stereo in doubt; (+)5) [listing 2 of 2 here], in assay [4], affinity was put at a Ki of 14 nM.

For `COc1cc2c(cc1OC)C1=NO[C@@H](CN3CCN(C/C=C/c4ccccc4)CC3)[C@@H]1CO2` (stereo in doubt; (-)5) [listing 2 of 2 here], the median effective dose (ED50) worked out at 2.5 mg/kg in assay [1] and 5 mg/kg in assay [2].

On to `COc1cc2c(cc1OC)C1=NO[C@@H](CN3CCN(Cc4ccc5ccccc5c4)CC3)[C@@H]1CO2` (stereo in doubt; (-)15h) [listing 2 of 2 here], for which the inhibitory constant (Ki) in assay [3] was determined as 9.5 nM; in assay [4], 95 nM.

Take `COc1cc2c(cc1OC)C1=NO[C@@H](CN3CCN(C/C(C)=C/c4ccccc4)CC3)[C@@H]1CO2` (stereo in doubt; (+)15f) [listing 2 of 2 here]: the figures for the inhibition constant Ki in assay [3] and in assay [4] were 0.1 nM and 3 nM, respectively.

In the case of `COc1cc2c(cc1OC)C1=NO[C@@H](CN3CCN(Cc4ccc5ccccc5c4)CC3)[C@@H]1CO2` (stereo in doubt; (+)15h) [listing 2 of 2 here], the Ki came out at 0.8 nM in assay [3] and 14 nM in assay [4].

Take `COc1cc2c(cc1OC)C1=NOC(CN3CCN(C/C=C/c4ccccc4)CC3)C1CO2` (centres undefined): the figures for the ED50 in assay [1] and in assay [2] were 0.76 mg/kg and 2.5 mg/kg, respectively. This molecule also displayed an inhibition constant (Ki) in assay [4] of 42 nM.

In the case of `COc1cc2c(cc1OC)C1=NO[C@@H](CN3CCN(C/C=C(\C)c4ccccc4)CC3)[C@@H]1CO2` (stereo in doubt; (+)15g) [listing 2 of 2 here], the values for the inhibitory constant (Ki) in assay [3] and in assay [4] were 0.2 nM and 14 nM, respectively.

In assay [2], `COc1cc2c(cc1OC)C1=NO[C@@H](CN3CCN(C/C(C)=C/c4ccccc4)CC3)[C@@H]1CO2` (stereo in doubt; (-)15f) [listing 2 of 2 here] yielded a 50% effective dose (ED50) of more than 10 mg/kg.

As for `COc1cc2c(cc1OC)C1=NO[C@@H](CN3CCN(C/C=C\c4ccccc4)CC3)[C@@H]1CO2`, in assay [1], the 50% effect level (ED50) was put at a dose of 10 mg/kg.
